From ChEMBL document CHEMBL1641411, “Synthesis and optimization of novel 4,4-disubstituted cyclohexylbenzamide derivatives as potent 11β-HSD1 inhibitors” (Bioorg Med Chem Lett, 2011)
Calls of active or inactive are those of the source. The rule behind the calls is not given here.

Experiments:
[1] = Metabolic stability in human liver microsomes assessed as compound turnover at 30 mins; assay type: ADME, Microsome; conditions: read-out: Stability
Method in brief: (§1)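 Compounds incubated with human or rat liver microsomes; percent turnover of parent measured at 30 min.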

[2] = Oral bioavailability in rat at 2 mg/kg; assay type: ADME, organism-based; conditions: in vivo
Method in brief: (§2)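 Rat PK: single iv dose of 0.5 mg/kg, with a separate oral dose of 2.0 mg/kg. Clearance, Vdss and half-life come from the iv arm. Oral AUC and %F come from the po arm.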

[3] = AUC in rat at 2 mg/kg, po; assay type: ADME, organism-based; set-up: dose 2 mg/kg, route oral; conditions: plasma; method in brief: as §2
[4] = Half life in rat at 0.5 mg/kg, iv; assay type: ADME, organism-based; set-up: dose 0.5 mg/kg, route intravenous; conditions: in vivo; method in brief: as §2
[5] = Clearance in rat at 0.5 mg/kg, iv and 2 mg/kg, po; assay type: ADME, organism-based; conditions: in vivo; method in brief: as §2
[6] = target: T1, Nuclear receptor subfamily 1 group I member 2 (Homo sapiens, UniProt O75469); test: Activation of PXR relative to control; set-up: concentration or dose not given beside the values
T1 sequence (O75469 whole entry): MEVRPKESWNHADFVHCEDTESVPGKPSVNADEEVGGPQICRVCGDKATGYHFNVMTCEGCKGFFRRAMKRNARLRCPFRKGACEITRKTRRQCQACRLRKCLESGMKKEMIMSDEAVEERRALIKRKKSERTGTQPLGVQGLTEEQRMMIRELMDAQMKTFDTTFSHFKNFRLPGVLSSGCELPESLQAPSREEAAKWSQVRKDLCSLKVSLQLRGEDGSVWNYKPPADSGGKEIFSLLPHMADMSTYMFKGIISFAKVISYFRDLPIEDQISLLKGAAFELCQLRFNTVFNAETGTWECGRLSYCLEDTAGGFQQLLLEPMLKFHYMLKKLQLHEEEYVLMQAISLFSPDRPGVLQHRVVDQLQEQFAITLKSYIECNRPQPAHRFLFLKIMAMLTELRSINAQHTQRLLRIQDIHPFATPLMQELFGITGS
Method in brief: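 PXR activation measured with compound at 2 µM, expressed as % of control.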

[7] = Metabolic stability in rat liver microsomes assessed as compound turnover at 30 mins; assay type: ADME, Microsome; conditions: read-out: Stability; method in brief: as §1
[8] = target: 11-beta-hydroxysteroid dehydrogenase 1 (Rattus norvegicus, UniProt P16232); test: Inhibition of rat 11beta-HSD1 assessed as inhibition of conversion of [3H]cortisone to [3H]cortisol by scintillation proximity assay
[9] = Volume of distribution at steady state in rat at 0.5 mg/kg, iv and 2 mg/kg, po; assay type: ADME, organism-based; conditions: in vivo, read-out: Vdss; method in brief: as §2
Rattus norvegicus [10] = test: Ex vivo inhibition of 11beta-HSD1 in Sprague-Dawley rat assessed as inhibition of conversion of [3H]cortisone to [3H]cortisol at 20 mg/kg, po; assay type: functional
Method in brief: (§3)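 Sprague–Dawley rats dosed orally at 4, 20 or 100 mg/kg; killed 2 h post-dose. Epididymal fat isolated and incubated in media containing [3H]-cortisone; rat 11β-HSD1 activity read as [3H]-cortisol formed. Reported as % inhibition over vehicle-dosed animals.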

Rattus norvegicus [11] = test: Ex vivo inhibition of 11beta-HSD1 in Sprague-Dawley rat assessed as inhibition of conversion of [3H]cortisone to [3H]cortisol at 100 mg/kg, po; assay type: functional; method in brief: as §3
Rattus norvegicus [12] = test: Ex vivo inhibition of 11beta-HSD1 in Sprague-Dawley rat assessed as inhibition of conversion of [3H]cortisone to [3H]cortisol at 4 mg/kg, po; assay type: functional; method in brief: as §3
Cynomolgus monkey = conditions: Macaca fascicularis; 4 to 100 mg/kg
[13] = Plasma concentration in cynomolgus monkey at 4 mg/kg, po after 2 hrs by LC/MS/MS analysis; assay type: ADME, organism-based, Macaca fascicularis; set-up: dose 4 mg/kg, route oral
Method in brief: (§4)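 Monkeys given oral doses of 4, 20 or 100 mg/kg in 1% methylcellulose/1% Tween 80 in sterile water, 5–6 animals per group. Plasma collected 2 h after dosing for drug concentration.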

[14] = Plasma concentration in cynomolgus monkey at 100 mg/kg, po after 2 hrs by LC/MS/MS analysis; assay type: ADME, organism-based, Macaca fascicularis; set-up: dose 100 mg/kg, route oral; method in brief: as §4
[15] = Plasma concentration in cynomolgus monkey at 20 mg/kg, po after 2 hrs by LC/MS/MS analysis; assay type: ADME, organism-based, Macaca fascicularis; set-up: dose 20 mg/kg, route oral; method in brief: as §4
[16] = Bioavailability in cynomolgus monkey; assay type: ADME, organism-based, Macaca fascicularis; conditions: in vivo
[17] = Inhibition of cynomolgus monkey 11beta-HSD1 assessed as inhibition of conversion of [3H]cortisone to [3H]cortisol by scintillation proximity assay; set-up: species or system Macaca fascicularis
[18] = Clearance in cynomolgus monkey; assay type: ADME, organism-based, Macaca fascicularis; conditions: in vivo

Chain of 11-beta-hydroxysteroid dehydrogenase 1 (P16232 whole entry): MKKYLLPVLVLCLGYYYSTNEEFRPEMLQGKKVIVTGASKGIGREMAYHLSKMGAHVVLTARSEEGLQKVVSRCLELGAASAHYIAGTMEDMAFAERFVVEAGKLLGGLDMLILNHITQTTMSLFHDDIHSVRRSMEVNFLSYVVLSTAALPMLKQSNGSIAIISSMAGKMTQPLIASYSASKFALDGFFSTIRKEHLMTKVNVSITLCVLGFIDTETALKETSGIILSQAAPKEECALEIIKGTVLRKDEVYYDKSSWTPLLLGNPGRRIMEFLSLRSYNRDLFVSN

C[C@](O)(c1ccc(C(=O)N(C2CC2)[C@H]2CC[C@](COC(N)=O)(c3ccccc3)CC2)cc1)C(F)(F)F
metabolised at 0.5 h [1]: < 10%
bioavailability [2]: 20%
AUC [3]: 2770 ng·h/mL
half-life [4]: 3.9 h
clearance [5]: 2.67 mL/min/kg
Activity [6]: < 5%
metabolised at 0.5 h [7]: < 10%
IC50 [8]: 86 nM
Vd [9]: 1 L/kg
inhibition in vivo at 20 mg/kg (Rattus norvegicus [10]): 43%
inhibition in vivo at 100 mg/kg (Rattus norvegicus [11]): 71%
inhibition in vivo at 4 mg/kg (Rattus norvegicus [12]): 23%

C[C@](O)(c1ccc(C(=O)N(C2CC2)[C@H]2CC[C@](COC(N)=O)(c3ccc(F)cn3)CC2)cc1)C(F)(F)F
metabolised at 0.5 h [1]: < 10%
metabolised at 0.5 h [7]: < 10%

C[C@](O)(c1ccc(C(=O)N(C2CC2)[C@H]2CC[C@](CC#N)(c3ccccc3)CC2)cc1)C(F)(F)F
metabolised at 0.5 h [1]: 19%
Activity [6]: 9%
metabolised at 0.5 h [7]: 17%

C[C@](O)(c1ccc(C(=O)N(C2CC2)[C@H]2CC[C@](CC(N)=O)(c3ccccc3)CC2)cc1)C(F)(F)F
metabolised at 0.5 h [1]: < 10%
Activity [6]: < 5%
metabolised at 0.5 h [7]: < 10%

C[C@](O)(c1ccc(C(=O)N(C2CC2)[C@H]2CC[C@](COC(N)=O)(c3ccccc3F)CC2)cc1)C(F)(F)F
metabolised at 0.5 h [1]: < 10%
bioavailability [2]: 48%
AUC [3]: 6790 ng·h/mL
half-life [4]: 5.2 h
clearance [5]: 2.5 mL/min/kg
metabolised at 0.5 h [7]: < 10%
IC50 [8]: 144 nM
Vd [9]: 1.28 L/kg
inhibition in vivo at 20 mg/kg (Rattus norvegicus [10]): 43%
inhibition in vivo at 100 mg/kg (Rattus norvegicus [11]): 70%
inhibition in vivo at 4 mg/kg (Rattus norvegicus [12]): 27%

C[C@](O)(c1ccc(C(=O)N(C2CC2)[C@H]2CC[C@](COC(N)=O)(c3cscn3)CC2)cc1)C(F)(F)F
metabolised at 0.5 h [1]: < 10%
bioavailability [2]: 25%
AUC [3]: 618 ng·h/mL
half-life [4]: 4.5 h
clearance [5]: 13.7 mL/min/kg
metabolised at 0.5 h [7]: < 10%
IC50 [8]: 30 nM
Vd [9]: 3.7 L/kg
inhibition in vivo at 20 mg/kg (Rattus norvegicus [10]): 38%
inhibition in vivo at 100 mg/kg (Rattus norvegicus [11]): 75%
inhibition in vivo at 4 mg/kg (Rattus norvegicus [12]): 6%

C[C@](O)(c1ccc(C(=O)N(C2CC2)[C@H]2CC[C@](CNS(C)(=O)=O)(c3ccccc3)CC2)cc1)C(F)(F)F
metabolised at 0.5 h [1]: < 10%
Activity [6]: < 5%
metabolised at 0.5 h [7]: 21%

C[C@](O)(c1ccc(C(=O)N(C2CC2)[C@H]2CC[C@](CCC(N)=O)(c3ccc(F)cc3)CC2)cc1)C(F)(F)F
metabolised at 0.5 h [1]: < 10%
metabolised at 0.5 h [7]: < 10%

C[C@](O)(c1ccc(C(=O)N(C2CC2)[C@H]2CC[C@](CCC(N)=O)(c3ccccc3)CC2)cc1)C(F)(F)F
metabolised at 0.5 h [1]: < 10%
inhibition (Cynomolgus monkey): Active
concentration at 2 h [13]: 151 ng/mL
concentration at 2 h [14]: 1710 ng/mL
Activity [6]: < 5%
concentration at 2 h [15]: 2000 ng/mL
metabolised at 0.5 h [7]: < 10%
bioavailability [16]: 81%
IC50 [17]: 22 nM
clearance [18]: 1 mL/min/kg

C[C@](O)(c1ccc(C(=O)N(C2CC2)[C@H]2CC[C@](CCC#N)(c3ccccc3)CC2)cc1)C(F)(F)F
metabolised at 0.5 h [1]: 10%
metabolised at 0.5 h [7]: 51%

C[C@](O)(c1ccc(C(=O)N(C2CC2)[C@H]2CC[C@](CCC(N)=O)(c3ccccc3F)CC2)cc1)C(F)(F)F
metabolised at 0.5 h [1]: < 10%
metabolised at 0.5 h [7]: < 10%

CC(=O)NC[C@]1(c2ccccc2)CC[C@H](N(C(=O)c2ccc([C@](C)(O)C(F)(F)F)cc2)C2CC2)CC1
metabolised at 0.5 h [1]: < 10%
Activity [6]: < 5%
metabolised at 0.5 h [7]: < 10%

C[C@](O)(c1ccc(C(=O)N(C2CC2)[C@H]2CC[C@](CCO)(c3ccccc3)CC2)cc1)C(F)(F)F
metabolised at 0.5 h [1]: < 10%
Activity [6]: 6%
metabolised at 0.5 h [7]: < 10%

C[C@](O)(c1ccc(C(=O)N(C2CC2)[C@H]2CC[C@](COC(N)=O)(c3ccccn3)CC2)cc1)C(F)(F)F
metabolised at 0.5 h [1]: < 10%
bioavailability [2]: 64%
AUC [3]: 6180 ng·h/mL
half-life [4]: 4.2 h
clearance [5]: 3.5 mL/min/kg
metabolised at 0.5 h [7]: < 10%
IC50 [8]: 220 nM
Vd [9]: 1.24 L/kg
inhibition in vivo at 20 mg/kg (Rattus norvegicus [10]): 44%
inhibition in vivo at 100 mg/kg (Rattus norvegicus [11]): 72%
inhibition in vivo at 4 mg/kg (Rattus norvegicus [12]): 14%

C[C@](O)(c1ccc(C(=O)N(C2CC2)[C@H]2CC[C@](CO)(c3ccccc3)CC2)cc1)C(F)(F)F
metabolised at 0.5 h [1]: 10%
Activity [6]: < 5%
metabolised at 0.5 h [7]: 32%

C[C@](O)(c1ccc(C(=O)N(C2CC2)[C@H]2CC[C@](COC(N)=O)(c3ccc(F)cc3)CC2)cc1)C(F)(F)F
metabolised at 0.5 h [1]: < 10%
metabolised at 0.5 h [7]: < 10%

C[C@](O)(c1ccc(C(=O)N(C2CC2)[C@H]2CC[C@](O)(C3CC3)CC2)cc1)C(F)(F)F
metabolised at 0.5 h [1]: < 10%
Activity [6]: < 5%
metabolised at 0.5 h [7]: < 10%

C[C@](O)(c1ccc(C(=O)N(C2CC2)[C@H]2CC[C@](CCC(N)=O)(c3ccccn3)CC2)cc1)C(F)(F)F
metabolised at 0.5 h [1]: < 10%
metabolised at 0.5 h [7]: < 10%
